Assay results: ChEMBL document CHEMBL4689842, “EUbOPEN Chemogenomics Library wave 1” (2021)

Experiments:
Assay type in all cases: toxicity, cell-based
[1] = tested on: U2OS; assay: Incucyte cell viability with U2OS; details: human, 10 µM, compound concentration 10 uM; also: filed as whole numbers so only -1 and 0 and 1 occur
[2] = tested on: Fibroblast; assay: Multiplex assay against human fibroblast
Procedure, shortened: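 Per cents of healthy-nucleus cells form the tubulin, mitochondrial-mass and membrane-permeability phenotype values. Live cells were stained at seeding with Hoechst33342, BioTracker Green Microtubule Cytoskeleton Dye, MitoTracker Red and Annexin V Alexa Fluor 680. After compound addition they were imaged on a CQ1 microscope at 37°C and 5% CO2, and CellPathfinder machine-learning gating split them into Hoechst high-intensity objects or normal cells, normal cells into healthy, pyknosed or fragmented nuclei, and pyknosed cells into mitotic or apoptotic.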

[3] = tested on: Fibroblast; assay: Incucyte cell viability with human fibroblast; details: 10 µM, compound concentration 10 uM; also: filed as whole numbers so only -1 and 0 and 1 occur
[4] = 6 h, replicate number 1, timepoint 6 hours
[5] = 12 h, replicate number 1, timepoint 12 hours
[6] = 12 h, replicate number 2, timepoint 12 hours
[7] = 18 h, replicate number 1, timepoint 18 hours
[8] = 24 h, replicate number 1, timepoint 24 hours
[9] = 12 h, 1 µM, compound concentration 1 uM, replicate 1
[10] = 12 h, 1 µM, compound concentration 1 uM, replicate 2
[11] = 12 h, 10 µM, compound concentration 10 uM, replicate 1
[12] = 12 h, 10 µM, compound concentration 10 uM, replicate 2
[13] = 24 h, 1 µM, compound concentration 1 uM, replicate 1
[14] = 24 h, 1 µM, compound concentration 1 uM, replicate 2
[15] = 24 h, 10 µM, compound concentration 10 uM, replicate 1
[16] = 24 h, 10 µM, compound concentration 10 uM, replicate 2

SMILES: Cc1cn(-c2cc(NC(=O)c3ccc4c(c3)CN(c3cncnc3)C[C@@H]4C)cc(C(F)(F)F)c2)cn1
- Growth Rate ([1]; 0 h, replicate number 1, timepoint 0 hours): 0
- Growth Rate [1, 4]: 0
- Growth Rate [1, 5]: 0
- Growth Rate [1, 6]: 1
- Growth Rate [1, 7]: 0
- Growth Rate [1, 8]: 0
- Population Apoptotic (%) [2, 9]: 81%
- Population Fragmented Nuclei (%) [2, 9]: 31%
- Population Healthy Nuclei (%) [2, 9]: 50%
- Population Hoechst High Intensity Objects (%) [2, 9]: 15%
- Population Membrane Permeable-Phenotype (%) [2, 9]: 7%
- Population Mitochondria Different-Phenotype (%) [2, 9]: 4%
- Population Mitotic Cells (%) [2, 9]: 18%
- Population Normal (%) [2, 9]: 84%
- Population Pyknosed Nuclei (%) [2, 9]: 17%
- Population Tubulin-Different-Phenotype (%) [2, 9]: 9%
- Total Cell Count [2, 9]: 147
- Population Apoptotic (%) [2, 10]: 42%
- Population Fragmented Nuclei (%) [2, 10]: 58%
- Population Healthy Nuclei (%) [2, 10]: 31%
- Population Hoechst High Intensity Objects (%) [2, 10]: 30%
- Population Membrane Permeable-Phenotype (%) [2, 10]: 0%
- Population Mitochondria Different-Phenotype (%) [2, 10]: 9%
- Population Mitotic Cells (%) [2, 10]: 57%
- Population Normal (%) [2, 10]: 70%
- Population Pyknosed Nuclei (%) [2, 10]: 10%
- Population Tubulin-Different-Phenotype (%) [2, 10]: 22%
- Total Cell Count [2, 10]: 100
- Population Apoptotic (%) [2, 11]: 71%
- Population Fragmented Nuclei (%) [2, 11]: 33%
- Population Healthy Nuclei (%) [2, 11]: 49%
- Population Hoechst High Intensity Objects (%) [2, 11]: 13%
- Population Mitochondria Different-Phenotype (%) [2, 11]: 5%
- Population Mitotic Cells (%) [2, 11]: 28%
- Population Normal (%) [2, 11]: 86%
- Population Pyknosed Nuclei (%) [2, 11]: 17%
- Population Tubulin-Different-Phenotype (%) [2, 11]: 23%
- Total Cell Count [2, 11]: 141
- Population Apoptotic (%) [2, 12]: 75%
- Population Fragmented Nuclei (%) [2, 12]: 67%
- Population Healthy Nuclei (%) [2, 12]: 18%
- Population Hoechst High Intensity Objects (%) [2, 12]: 36%
- Population Membrane Permeable-Phenotype (%) [2, 12]: 10%
- Population Mitochondria Different-Phenotype (%) [2, 12]: 50%
- Population Mitotic Cells (%) [2, 12]: 25%
- Population Normal (%) [2, 12]: 63%
- Population Pyknosed Nuclei (%) [2, 12]: 14%
- Population Tubulin-Different-Phenotype (%) [2, 12]: 40%
- Total Cell Count [2, 12]: 87
- Population Apoptotic (%) [2, 13]: 92%
- Population Fragmented Nuclei (%) [2, 13]: 35%
- Population Healthy Nuclei (%) [2, 13]: 45%
- Population Hoechst High Intensity Objects (%) [2, 13]: 19%
- Population Membrane Permeable-Phenotype (%) [2, 13]: 11%
- Population Mitochondria Different-Phenotype (%) [2, 13]: 1%
- Population Mitotic Cells (%) [2, 13]: 7%
- Population Normal (%) [2, 13]: 80%
- Population Pyknosed Nuclei (%) [2, 13]: 19%
- Population Tubulin-Different-Phenotype (%) [2, 13]: 7%
- Total Cell Count [2, 13]: 172
- Population Apoptotic (%) [2, 14]: 42%
- Population Fragmented Nuclei (%) [2, 14]: 51%
- Population Healthy Nuclei (%) [2, 14]: 37%
- Population Hoechst High Intensity Objects (%) [2, 14]: 28%
- Population Membrane Permeable-Phenotype (%) [2, 14]: 13%
- Population Mitochondria Different-Phenotype (%) [2, 14]: 8%
- Population Mitotic Cells (%) [2, 14]: 57%
- Population Normal (%) [2, 14]: 71%
- Population Pyknosed Nuclei (%) [2, 14]: 11%
- Population Tubulin-Different-Phenotype (%) [2, 14]: 17%
- Total Cell Count [2, 14]: 87
- Population Apoptotic (%) [2, 15]: 66%
- Population Fragmented Nuclei (%) [2, 15]: 36%
- Population Healthy Nuclei (%) [2, 15]: 48%
- Population Hoechst High Intensity Objects (%) [2, 15]: 16%
- Population Membrane Permeable-Phenotype (%) [2, 15]: 3%
- Population Mitochondria Different-Phenotype (%) [2, 15]: 10%
- Population Mitotic Cells (%) [2, 15]: 33%
- Population Normal (%) [2, 15]: 83%
- Population Pyknosed Nuclei (%) [2, 15]: 15%
- Population Tubulin-Different-Phenotype (%) [2, 15]: 26%
- Total Cell Count [2, 15]: 161
- Population Apoptotic (%) [2, 16]: 57%
- Population Fragmented Nuclei (%) [2, 16]: 66%
- Population Healthy Nuclei (%) [2, 16]: 20%
- Population Hoechst High Intensity Objects (%) [2, 16]: 36%
- Population Membrane Permeable-Phenotype (%) [2, 16]: 9%
- Population Mitochondria Different-Phenotype (%) [2, 16]: 18%
- Population Mitotic Cells (%) [2, 16]: 42%
- Population Normal (%) [2, 16]: 63%
- Population Pyknosed Nuclei (%) [2, 16]: 12%
- Population Tubulin-Different-Phenotype (%) [2, 16]: 36%
- Total Cell Count [2, 16]: 85
- Growth Rate ([3]; 0 h, replicate number 2, timepoint 0 hours): 0
- Growth Rate [3, 4]: 0
- Growth Rate [3, 5]: 0
- Growth Rate [3, 6]: 1
- Growth Rate [3, 7]: 0
- Growth Rate [3, 8]: 0
